Compounds with a hit are over-represented: about 1.8% of the library has one in this group of screens.
NPY2 pot ag: NPY-Y2 potentiators or agonists, primary screen, cell-based | activation, % at 3.6 µM | cells expressing NPY-Y2, potentiator/agonist read-out | Neuropeptide Y receptor type 2 (Homo sapiens), P49146 | 220,000 compounds, 0.45% hits | AID 1359, 2008; in the data active = activation above about 27%;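 also: cells stimulated with NPY near EC25 plus isoproterenol at EC100; 0% = vehicle plus submaximal agonist and 100% = vehicle plus saturating agonist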
NPY Y2 blocker: NPY-Y2 receptor antagonists, primary screen, cell-based. 140,000 compounds, 0.99% hits. AID 793, 2007. NPY-Y2 expressing cells, antagonist mode. inhibition, % at 2.7 µM. Neuropeptide Y receptor type 2 (Homo sapiens), P49146; in the data active = inhibition above about 17%;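 also: 0% = vehicle with agonist challenge and 100% = reference antagonist with challenge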
NPY1 pot ag: NPY-Y1 receptor potentiators or agonists, primary screen, cell-based; activation, % at 3.6 µM; NPY-Y1 expressing cells, potentiator/agonist activation; AID 1304, 2008; 220,000 compounds, 0.37% hits; Neuropeptide Y receptor type 1 (Homo sapiens), P25929; in the data active = activation above about 33%, passing the limit was not always enough;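 also: cells stimulated with NPY at EC10 then isoproterenol at EC100; 0% = low agonist plus stimulus and 100% = saturating agonist plus stimulus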
Target sequence (P25929 whole entry, looked up): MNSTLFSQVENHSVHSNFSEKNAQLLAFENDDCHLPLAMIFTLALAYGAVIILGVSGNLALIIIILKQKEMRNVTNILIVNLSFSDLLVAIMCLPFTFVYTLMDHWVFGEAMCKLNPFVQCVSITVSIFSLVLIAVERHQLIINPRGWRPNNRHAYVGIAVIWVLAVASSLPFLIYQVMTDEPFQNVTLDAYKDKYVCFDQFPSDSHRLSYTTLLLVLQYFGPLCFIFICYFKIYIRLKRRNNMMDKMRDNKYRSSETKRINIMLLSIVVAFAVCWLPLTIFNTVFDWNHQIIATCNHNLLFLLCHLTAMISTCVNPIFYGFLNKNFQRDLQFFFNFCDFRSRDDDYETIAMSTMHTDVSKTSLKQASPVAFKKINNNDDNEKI
NPY-Y1 antag: NPY-Y1 receptor antagonists, primary screen, cell-based | Neuropeptide Y receptor type 1 (Homo sapiens), P25929 | HEK293-CNG Y1 cells, membrane potential fluorescence; NPY at EC95, then isoproterenol | inhibition, % at 3.6 µM | 200,000 compounds, 1% hits | AID 1040, 2008;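 active = inhibition above the campaign mean inhibition of all tested compounds plus 3 SD, cut at about 20% in these data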;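 also: 0% = DMSO wells given NPY plus isoproterenol and 100% = isoproterenol alone without NPY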
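Test system – HEK293 Y1/CNG channel cell line · Also added – NPY agonist 25 nM, then isoproterenol 1 µM plus Ro 20-1724 25 µM · Compound dosing – one concentration, 3.6 µM, in 0.4% DMSO · Schedule – compound incubation 1 h at room temperature, readout 45 min post-stimulation · Technique – fluorescence, membrane potential probe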
The depositor's hits bear a star; nt = no result given.

SMILES	NPY2 pot ag	NPY Y2 blocker	NPY1 pot ag	NPY-Y1 antag
CC(=O)N(C)c1ccc(OCC(O)CN(Cc2ccco2)S(=O)(=O)c2ccc(C)cc2)cc1 (stereo unspecified)	-8	4	11	-4
O=C(N/N=C/c1cccc(C(F)(F)F)c1)c1ccc(O)cc1	1	nt	-7	5
Cc1ccc2c(CSc3nc4ccccc4c(=O)n3CCCO)cc(=O)oc2c1C	-22	28*	-28	31*
O=C(NCc1ccc(F)cc1)C1CCCN(S(=O)(=O)c2cccc3nsnc23)C1 (stereo unspecified)	-6	0	5	2
Cc1nc2ccccc2nc1CSc1nnc(N)s1	-9	2	-15	2
COc1cc(-n2c(=O)c3ccccc3n(CC(=O)c3ccccc3)c2=O)cc(OC)c1OC	0	nt	-10	11
COc1cccc(NC(=O)c2ccccc2-c2nc(-c3cccc(C)c3)no2)c1	-33	23*	-108	37*
CN=c1scc(-c2ccccc2F)n1/N=C/c1ccc(O)c(O)c1O	29*	nt	42*	-1
CC(=O)ON1C(C)(C)Cc2noc(N)c2C1(C)C	55*	-2	56*	3
COc1ccc(Nc2ccc(C(N)=O)cc2[N+](=O)[O-])cc1	6	nt	9	5
CC1CC(=O)NN=C1c1ccc(N)c([N+](=O)[O-])c1 (stereo unspecified)	-18	78*	-69	65*
O=C(Nc1cc(C(F)(F)F)ccc1N1CCOCC1)C1Cc2ccccc2CN1C(=O)c1ccco1 (stereo unspecified)	8	19*	2	26*
CCOc1ccc(-c2nc(C#N)c(NCc3ccc4c(c3)OCO4)o2)cc1	-6	9	-8	5
CCC(c1nnnn1C(C)(C)C)N1CCN(C2CCCC2)CC1 (stereo unspecified)	2	4	-5	1
CCC(NC(C)C)C(O)c1ccc(O)c2[nH]c(=O)ccc12 (stereo unspecified)	69*	3	76*	-4
Cc1ccc(-c2nc3cc(N)ccc3o2)c(C)c1	-14	-2	-10	-3
COc1cc2c(cc1OC)-c1cc(Nc3ccc4c(c3)OCCO4)nc(=O)n1CC2	-22	12	-28	10
COc1ccccc1N=C(C)C1=C(O)CC(c2ccccc2)CC1=O (stereo unspecified)	-14	nt	-28	21*
CCC(C)(C(=O)NC1CCCCC1)N(Cc1cccs1)C(=O)Cc1cccs1 (stereo unspecified)	1	39*	-42	59*
COc1ccc(-c2csc(NC(=O)c3ccccc3NS(=O)(=O)c3ccc(F)c(F)c3)n2)cc1	94*	nt	70*	3
COc1ccc(Nc2nc(N3CCCC3)nc3ccccc23)c(OC)c1	-24	21*	-49	27*
CCC(C)(C(=O)NC1CCCC1)N(Cc1cccs1)C(=O)c1ccc2c(c1)OCO2 (stereo unspecified)	-5	18*	1	27*
CC(=O)NCCn1c(SCc2ccccc2F)nc2ccccc2c1=O	102*	2	77*	-6
COc1ccc2c(c1)sc(N)[n+]2Cc1cc(C)cc2cccnc12	-5	48*	-58	49*
COc1ccccc1-c1ccc(SCc2ccc(F)cc2)nn1	-11	nt	-8	10
SMILES	NPY2 pot ag	NPY Y2 blocker	NPY1 pot ag	NPY-Y1 antag
COc1ccc(CNC(=O)C(c2ccncc2)N(C(=O)Cc2cccs2)c2ccccc2)cc1 (stereo unspecified)	8	2	6	0
CCOC(=O)c1cc(-c2ccccc2)nc2c1c(C)nn2-c1ccccn1	-24	60*	-68	49*
CCOC(=O)Cn1nc(-c2ccc(C)cc2)c2ccccc2c1=O	-7	nt	5	3
CCOc1ccc2c(c1)sc(N)[n+]2Cc1cc(C)cc2cccnc12	-13	42*	-69	52*
O=C(O)CCC(=O)Nc1nnc(C(F)(F)F)s1	1	0	-9	5
CCOC(=O)Cc1csc(NC(=O)CSc2nc(-c3ccccc3)c(C#N)c(=O)[nH]2)n1	-10	nt	-15	21*
COC(=O)c1cc2occc2n1Cc1nc(-c2ccc(Cl)cc2)oc1C	-10	3	-17	10
COCCN(CC(=O)NC1CCCCC1)C(=O)CSc1nc2ccccc2o1	-11	1	-4	4
CCOC(=O)C1=C(C)N=c2s/c(=C\c3cc(OC)c(OC)c(OC)c3)c(=O)n2C1/C=C/c1ccccc1 (stereo unspecified)	3	0	-16	6
CC(Nc1nc(N2CCCCC2)nc2ccccc12)c1ccccc1 (stereo unspecified)	-16	45*	-26	46*
C(=C\c1ccccc1)/CSc1nnc(-c2cnccn2)n1Cc1ccco1	-16	22*	-17	17
CS(=O)(=O)N(CC(=O)NCc1ccccc1)C1CCCCC1	-5	-1	7	-3
Cc1cccc(C(=O)Nc2ccc(NC(=O)Cc3ccc(Cl)cc3)cc2)c1	-1	2	-9	6
COc1ccc(C2c3c(-c4cc(Cl)c(C)cc4O)n[nH]c3C(=O)N2Cc2cccnc2)cc1OC (stereo unspecified)	-19	55*	-9	45*
CCOc1cccc2sc(N(CCCN(C)C)C(=O)c3ccc(S(=O)(=O)N(C)c4ccccc4)cc3)nc12	-18	nt	-34	21*
CC1(C)CC(C(CCN(Cc2ccccc2)C(=O)c2ccco2)c2ccc(F)cc2)CCO1 (stereo unspecified)	-4	33*	-18	29*
c1ccc(CNc2nc(CN3CCOCC3)nc3scc(-c4ccccc4)c23)cc1	-17	19*	-30	27*
O=C(Nc1ccc2ccccc2c1)C(c1ccccc1)C1CCCC1 (stereo unspecified)	-4	22*	-14	33*
CCOC(=O)C1CCCN(C(=O)c2cnn3c(C(F)F)cc(-c4ccc(C)cc4)nc23)C1 (stereo unspecified)	-1	26*	-33	30*
N#CCCCSc1nnnn1-c1cccc(Cl)c1	24	-2	21	2
CCc1noc(C)c1C(=O)N1CC(C)OC(C)C1 (stereo unspecified)	96*	-1	78*	-10
CN(CC(O)COc1ccccc1F)C1CCCCC1 (stereo unspecified)	-3	nt	-13	4
O=C(Nc1ccc(-n2ccc(C(F)(F)F)n2)cc1)Nc1cccc(Cl)c1	40*	nt	52*	nt
N#CC1=C(N)Oc2n[nH]c(-c3ccccc3)c2C1c1ccsc1 (stereo unspecified)	-26	12	-17	36*
O=c1[nH]c2cc(S(=O)(=O)CCO)ccc2o1	4	nt	-2	nt
Cn1c(Oc2ccccc2NCc2cc(Br)ccc2O)cc(=O)n(C)c1=O	14	0	1	-7
Cc1ccc(-c2nc3ncccn3c2NC2CCCCC2)o1	7	9	6	6
Cc1ccc(C(C(=O)NC2CCCCC2)N(Cc2ccco2)C(=O)C2COc3ccccc3O2)o1 (stereo unspecified)	4	20*	5	28*
Cc1cc(C(=O)CN2CCCC2)c(C)n1-c1ccc(Cl)cc1	-2	nt	-3	21*

Compound activity (PubChem BioAssay)
